# Measured values pooled from the literature.
# Lines come from different studies, so protocols differ.
# Target: Ephrin type-A receptor 2 (EPHA2, Homo sapiens, UniProt P29317)
SMILES,read-out,mode,method,tested at,quantity,value
Cn1cncc1[C@@](O)(COc1ccc(C#N)cc1-c1ccc(OC(F)(F)F)cc1)c1ccc(C#N)cc1,cell-free assay,,competition with immobilised ligand,1 µM,remaining binding,89%
COc1cc(Nc2ncc(F)c(Nc3ccc4c(n3)NC(=O)C(C)(C)O4)n2)cc(OC)c1OC,binding,,competition with immobilised ligand,10 µM,inhibition,90%
N#CC1(c2ccccn2)CCN(Cc2cc(C(=O)O)c(=O)n3ccccc23)CC1,cell-free assay,,competition with immobilised ligand,1 µM,remaining binding,83%
CC(C)(C)c1cc(C=C(C#N)C#N)cc(Br)c1O,enzyme activity,inhibitor,,0.5 µM,remaining activity,105%
COc1ncccc1-c1cnn2ccc(N3CCN(C(=O)OC(C)C)CC3)nc12,binding,,competition with immobilised ligand,1 µM,remaining binding,79%
Cc1nn(C)cc1-c1nc2c(N3CCN(Cc4ccc(Cl)cc4)CC3)c(Cl)cnc2[nH]1,binding,,competition with immobilised ligand,1 µM,remaining binding,100%
Cn1cc(-c2cccc(N3CCc4c(sc5c4CC(C)(C)C5)C3=O)c2CO)cc(Nc2ccncn2)c1=O,enzyme activity,inhibitor,,1 µM,inhibition,16%
Nc1ncc(-c2nc(N3CCOCC3)nc(N3CCOCC3)n2)c(C(F)F)n1,cell-free assay,,competition with immobilised ligand,10 µM,remaining binding,94%
O=c1[nH]c2ccccc2n1C1CCN(Cc2ccc(-c3[nH]c4cc5ncnc5cc4nc3-c3ccccc3)cc2)CC1,cell-free assay,,,0.5 µM,remaining signal,103%
Cn1cc(-c2cc(F)cc(N3CCn4c(cc5c4CCCC5)C3=O)c2CO)cc(Nc2ccc(N3CCN(C4COC4)CC3)cn2)c1=O,enzyme activity,inhibitor,,0.1 µM,inhibition,-1%
